{
  "source": "PubChem BioAssay AID463111",
  "about": "(Johns Hopkins Ion Channel Center, 2010)",
  "note": "Hit rate of the full screen: of about 310,000 compounds, about 2,800 (0.9%) were called active. This is one part of a sample in which actives are shown more often than they occur.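 Rule for the calls: active = B-score of the integrated calcium signal more than 4 SD below the library mean, with starting fluorescence not abnormally high; inactive = the rest.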",
  "data": [
    {"assay": "enhancers of RGS4 function in calcium signaling – cell-based, HEK293 M3R inducible RGS4, calcium flux, primary screen (AID 463111);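 for B-score: negative B-score means reduced calcium response which marks RGS4 activation or potentiation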", "settings": "HEK293 M3R/inducible RGS4, carbachol calcium flux Fluo4, at 10 µM; active compounds read low", "how_it_was_run": "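Material: M3R-expressing HEK293 line, RGS4 induced by doxycycline | Schedule: Overnight RGS4 induction, 30 min dye load 37 °C, 20 min compound RT | Measured by: Fluo4 fluorescence kinetic imaging of calcium | Read-out: Integrated calcium ratio converted to B score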", "values": [
      {"smiles": "COc1ccc(N2CCN(C(=O)C3CCN(C(=O)c4ccccc4Cl)CC3)CC2)cc1", "B-score": "inactive"},
      {"smiles": "Cc1cc2oc(=O)cc(CN3CCN(Cc4ccccc4)CC3)c2cc1C", "B-score": "inactive"},
      {"smiles": "CCC(c1nnnn1C1CCCC1)N1CCN(C(=O)c2ccco2)CC1", "note": "(configuration not stated)", "B-score": "inactive"},
      {"smiles": "COc1cccc(NC(=O)Cn2cnc3sc(C)c(S(=O)(=O)N4CCN(C)CC4)c3c2=O)c1", "B-score": "inactive"},
      {"smiles": "CC(=O)N1CCN(S(=O)(=O)c2c(F)cc(F)c(Cl)c2F)CC1", "B-score": "inactive"},
      {"smiles": "COc1ccc(-c2cc(C(=O)N(C)Cc3ccc(OC)c(OC)c3OC)c3ccccc3n2)cc1OC", "B-score": "-8.8 (active)"},
      {"smiles": "CC(=O)Nc1cccc(Nc2nc(-c3cccs3)nc3ccccc23)c1", "B-score": "inactive"},
      {"smiles": "CC(NS(=O)(=O)c1ccc(OCC(=O)N2CCCC2)cc1)c1ccccc1", "note": "(configuration not stated)", "B-score": "inactive"},
      {"smiles": "CN1C=CC=C/C1=C1\\SC(=S)N(Cc2ccccc2)C1=O", "B-score": "-9.24 (active)"},
      {"smiles": "O=C(COC(=O)Cc1ccc(Br)cc1)Nc1c(F)c(F)c(F)c(F)c1F", "B-score": "inactive"},
      {"smiles": "O=C(Nc1cc2c3c(c1)C1CCCC1CN3CC1CCCC21)c1ccc([N+](=O)[O-])cc1", "note": "(configuration not stated)", "B-score": "-8.07 (active)"},
      {"smiles": "COc1cccc(NC(=S)C(C#N)=C2N(C)c3ccccc3N2C)c1", "B-score": "inactive"},
      {"smiles": "Cc1cccc(-c2nc(Nc3ccc(O)cc3)c3ccccc3n2)c1", "B-score": "-8.56 (active)"},
      {"smiles": "COCCCNc1nc2ccccc2nc1NS(=O)(=O)c1ccc(F)cc1", "B-score": "inactive"},
      {"smiles": "O=C(CN1C(=O)c2cccnc2Oc2ccc(Cl)cc21)NCCc1ccccc1", "B-score": "inactive"},
      {"smiles": "Cc1cccc(C(=O)Nc2ccc(C(=O)N/N=C/c3cccc(C)n3)cc2)c1", "B-score": "inactive"},
      {"smiles": "COc1ccc(Nc2nc(-c3cccnc3)nc3ccccc23)cn1", "B-score": "inactive"},
      {"smiles": "Cc1c(NC(=O)Nc2cccc([N+](=O)[O-])c2)c(=O)n(-c2ccccc2)n1C", "B-score": "inactive"},
      {"smiles": "O=C(CCCOc1ccc(Cl)cc1Cl)NNC(=O)C1CCC1", "B-score": "inactive"},
      {"smiles": "CCOC(=O)c1c(NC(=S)NC)sc2c1CCCC2", "B-score": "inactive"},
      {"smiles": "Cc1ccc(NC(=O)COc2coc(CN3CCc4ccccc4C3)cc2=O)cc1Cl", "B-score": "inactive"},
      {"smiles": "COc1ccc(-c2csc3ncnc(N4CCN(S(=O)(=O)c5cccc(F)c5)CC4)c23)cc1", "B-score": "-7.35 (active)"},
      {"smiles": "CN(CC1CCCO1)S(=O)(=O)c1ccc(C(=O)Nc2ccc([N+](=O)[O-])cc2)cc1", "note": "(configuration not stated)", "B-score": "inactive"},
      {"smiles": "Cc1cc(Cl)ccc1OCc1nc(-c2ccncc2)no1", "B-score": "inactive"},
      {"smiles": "COc1ccc(CN(C)C(=O)Cc2c[nH]c3ccccc23)c(OC)c1OC", "B-score": "inactive"},
      {"smiles": "O=C1/C(=C\\c2ccsc2)NC(=S)N1c1ccccc1", "B-score": "inactive"},
      {"smiles": "c1ccc(-c2ccccc2OCCN2CCCCC2)cc1", "B-score": "inactive"},
      {"smiles": "Cc1ccc(OS(=O)(=O)c2ccc(-c3csc(C)n3)s2)c(C)c1", "B-score": "-9.64 (active)"},
      {"smiles": "CC(C)c1ccc(/C=C2\\NC(=O)NC2=O)cc1", "B-score": "-8.02 (active)"},
      {"smiles": "CCOC(=O)N1CCN(C(=O)c2nn(-c3ccc(C)cc3)c(=O)c3c2c2ccccc2n3C)CC1", "B-score": "inactive"},
      {"smiles": "CN(C)CCCNC(=O)c1cc(C(=O)Cc2ccc(Cl)cc2)c[nH]1", "B-score": "inactive"},
      {"smiles": "Cc1nn(C)cc1N1C(=O)c2cccc3c(N)ccc(c23)C1=O", "B-score": "-8.92 (active)"},
      {"smiles": "COC(=O)c1ccccc1Sc1c(/C=N/OCc2ccc(Cl)cc2)c(C(F)(F)F)nn1C", "B-score": "-7.48 (active)"},
      {"smiles": "Cc1ccc(C)c(N2CCN(C(=O)Cn3ncn4cccc4c3=O)CC2)c1", "B-score": "inactive"},
      {"smiles": "Cc1cc(/C=C2/C(=N)N3C(=NC2=O)SN=C3S(C)(=O)=O)c(C)n1-c1ccccc1", "B-score": "inactive"},
      {"smiles": "CN1CCN(c2ccc(S(=O)(=O)Nc3ccccc3)cc2[N+](=O)[O-])CC1", "B-score": "-8.35 (active)"},
      {"smiles": "Cc1ccc(-c2nn(-c3ccccc3)cc2C(=O)NCCCN2CCCC2=O)cc1", "B-score": "inactive"},
      {"smiles": "CC(C)CN(C(=O)Cn1c(=O)cnc2ccccc21)C1CCS(=O)(=O)C1", "note": "(configuration not stated)", "B-score": "inactive"},
      {"smiles": "CC1CCN(C(=O)COC(=O)c2cc(S(=O)(=O)N3CCOCC3)ccc2Cl)CC1", "B-score": "inactive"},
      {"smiles": "Cc1cnc(C(=O)OCc2c(C)cc(C(C)(C)C)cc2C)cn1", "B-score": "inactive"},
      {"smiles": "COC(=O)c1sc(-c2ccc(C(C)(C)C)cc2)cc1NC(=O)/C=C/C(=O)O", "B-score": "-8.52 (active)"},
      {"smiles": "O=C(Nc1cccn(Cc2c(Cl)cccc2Cl)c1=O)c1ccc(Cl)cc1", "B-score": "inactive"},
      {"smiles": "CNC(=O)c1sc(NCc2ccccc2OC)nc1C", "B-score": "inactive"},
      {"smiles": "CC[n+]1c(C)n(-c2ccccc2)c2ccc(NC(C)=O)cc21", "B-score": "inactive"},
      {"smiles": "COC(=O)c1ccc(COc2ccc(/C=C/C(=O)c3ccc(OC)c(CSCC(=O)O)c3)cc2OC)cc1", "B-score": "inactive"},
      {"smiles": "CCn1ccnc1CN1CCCC(C(=O)c2ccc3c4c(cccc24)CC3)C1", "note": "(configuration not stated)", "B-score": "inactive"},
      {"smiles": "CC(=O)C1C(c2ccc(Cl)cc2)c2c(n[nH]c2C)CC1(C)O", "note": "(configuration not stated)", "B-score": "inactive"},
      {"smiles": "CCCCn1c(N)c(N(CC)C(=O)c2ccc(N(C)S(=O)(=O)c3ccc(C)cc3)cc2)c(=O)[nH]c1=O", "B-score": "inactive"},
      {"smiles": "COc1cccc2sc(N(CCCN(C)C)C(=O)CCS(=O)(=O)c3ccccc3)nc12", "B-score": "inactive"},
      {"smiles": "COc1cccc(C(=O)OCc2cc(=O)oc3c(C)c(C)ccc23)c1OC", "B-score": "inactive"},
      {"smiles": "COc1ccccc1Oc1ccc(S(=O)(=O)Nc2cccnc2)cc1", "B-score": "inactive"},
      {"smiles": "O=C(N/N=C/c1ccc(O)c(O)c1)C1c2ccccc2Oc2ccccc21", "B-score": "inactive"},
      {"smiles": "COc1ccc(C(C(O)C(=O)c2c[nH]c3ccccc23)N2CCN(c3ccccc3)CC2)cc1", "note": "(configuration not stated)", "B-score": "inactive"},
      {"smiles": "CCCOc1ccc(C2c3c(oc4cc(C)c(C)cc4c3=O)C(=O)N2CCCN2CCOCC2)cc1", "note": "(configuration not stated)", "B-score": "inactive"},
      {"smiles": "COC(=O)c1ccccc1NC(=O)Cn1nc(C(F)(F)F)c2c1CCC2", "B-score": "inactive"},
      {"smiles": "O=C(NCC1CCCO1)c1cc(-c2ccccc2)nc2ccccc12", "note": "(configuration not stated)", "B-score": "inactive"},
      {"smiles": "COC(=O)c1ccccc1NC(=O)CN(Cc1ccc(Cl)cc1)S(C)(=O)=O", "B-score": "inactive"},
      {"smiles": "O=C(CCC1CCN(C(=O)c2cccc(Cl)c2F)CC1)Nc1ccccc1", "B-score": "inactive"},
      {"smiles": "O=C(CN1CCCCCC1)N1c2ccccc2Sc2ccc(C(F)(F)F)cc21", "B-score": "-7.9 (active)"},
      {"smiles": "Cc1ccccc1C(OCCN(C)C)C1CCCCC1", "note": "(configuration not stated)", "B-score": "-8.62 (active)"},
      {"smiles": "COc1ccc(/C(C)=N\\NC(=O)c2ccc(-c3ccccc3)cc2)c(F)c1", "B-score": "inactive"},
      {"smiles": "COc1ccc(NC(=O)CCS(=O)(=O)c2cc3c(cc2Cl)NC(=O)CO3)cc1OC", "B-score": "inactive"},
      {"smiles": "O=C(O)CC(SCC(=O)Nc1ccc(Br)cc1)C(=O)O", "note": "(configuration not stated)", "B-score": "inactive"},
      {"smiles": "CC(=O)c1ccc(S(=O)(=O)Nc2ccc(C(=O)NCC(c3ccccc3)N(C)C)cc2)cc1", "note": "(configuration not stated)", "B-score": "inactive"},
      {"smiles": "CCOC(=O)c1c(NC(=O)CSc2cn(CC)c3ccccc23)sc2c1CCC2", "B-score": "inactive"},
      {"smiles": "CCN1CCN(CCNC(=O)c2ccc(/C=C3/Sc4ccccc4N(Cc4cccc(C)c4)C3=O)cc2)CC1", "B-score": "-9.47 (active)"},
      {"smiles": "Cc1cc2c(cc1S(=O)(=O)CCC(=O)NCc1ccccc1)OCC(=O)N2", "B-score": "inactive"},
      {"smiles": "CCCCC(=O)NNC(=S)NC(=O)C(c1ccccc1)c1ccccc1", "B-score": "-9.53 (active)"},
      {"smiles": "Cc1ccc(C)c(N2CCN(C(=O)CCCn3c(=O)c4cccn4c4cccnc43)CC2)c1", "B-score": "-7.65 (active)"},
      {"smiles": "CCc1ccc(OCC(=O)N(Cc2ccccc2)C2CCS(=O)(=O)C2)cc1", "note": "(configuration not stated)", "B-score": "inactive"},
      {"smiles": "O=C(NCCCO)c1cc2c([nH]c3ccccc32)c(-c2ccc(F)cc2)n1", "B-score": "inactive"},
      {"smiles": "CN(C)CCOC1c2ccccc2-c2ccccc21", "B-score": "inactive"},
      {"smiles": "Cc1cc(C)cc(NS(=O)(=O)c2ccc(F)cc2)c1", "B-score": "inactive"},
      {"smiles": "CCS(=O)(=O)C1=NSC2=NC(=O)/C(=C\\c3ccc(OS(=O)(=O)c4ccccc4)cc3)C(=N)N21", "B-score": "inactive"},
      {"smiles": "CN1C(=O)c2cccc3c(N)ccc(c23)C1=O", "B-score": "inactive"},
      {"smiles": "Cc1ccc(C(=O)N/C(=C\\c2cccs2)C(=O)NCCc2ccccn2)cc1C", "B-score": "inactive"},
      {"smiles": "Cc1cccc2sc(N(CCCN(C)C)C(=O)CCS(=O)(=O)c3ccccc3)nc12", "B-score": "-8.92 (active)"},
      {"smiles": "CCOC(=O)CNC(=O)N1c2ccccc2Sc2ccccc21", "B-score": "inactive"},
      {"smiles": "Cc1ccc(C)c(NC2=NCC(=O)N2c2ccc3c(c2)OCCO3)c1", "B-score": "inactive"},
      {"smiles": "COc1ccc(/C=C2/SC(=O)N(CCCCCC(=O)Nc3ccccc3C(=O)O)C2=S)cc1", "B-score": "inactive"},
      {"smiles": "Cn1nnnc1SCC(=O)Nc1nc2ccccc2s1", "B-score": "-7.23 (active)"},
      {"smiles": "Cc1cccc(NS(=O)(=O)c2ccc(C(=O)NCC(C)(C)N3CCOCC3)cc2)c1C", "B-score": "inactive"},
      {"smiles": "O=C(NCc1ccncc1)C(=O)NCC1OCCN1S(=O)(=O)c1ccc(Br)cc1", "note": "(configuration not stated)", "B-score": "inactive"},
      {"smiles": "Cc1nc(N2CCN(c3ccccn3)CC2)c2c(C)c(C(=O)Nc3ccc(F)cc3)sc2n1", "B-score": "-9.74 (active)"},
      {"smiles": "CCC1CCCCN1CCCNC(=O)Cn1nc(-c2ccccc2)ccc1=O", "note": "(configuration not stated)", "B-score": "inactive"},
      {"smiles": "COc1cccc(/C=N/Nc2ncc(C(F)(F)F)cc2Cl)c1O", "B-score": "inactive"},
      {"smiles": "Cc1ccc(SCC(=O)Nc2ccc3c(c2)OCCO3)cc1", "B-score": "inactive"},
      {"smiles": "C=CCNC(=O)c1ccccc1SCc1c(C)noc1C", "B-score": "inactive"},
      {"smiles": "CCCCN1C(=O)/C(=C2/C=CC=CN2C)SC1=S", "B-score": "-8.69 (active)"},
      {"smiles": "CCOC(=O)c1c(NC(=O)NC(C)(C)C)sc2c1CCN(C)C2", "B-score": "-8.36 (active)"},
      {"smiles": "O=C(Nc1nccs1)C1CCN(S(=O)(=O)c2ccc(Cl)c(C(F)(F)F)c2)CC1", "B-score": "inactive"},
      {"smiles": "COc1cccc(N(CC(=O)NC2CCCC2)C(=O)CCCC(=O)Nc2ccccn2)c1", "B-score": "inactive"}
    ]}
  ]
}
